Results on three molecules are retold here after article PMC10228392 (mAbs, 2023).

The Kd is the equilibrium constant for the complex coming apart. One may read the stoichiometry N as a count of units in the complex or per binding partner.

Residue numbers refer to the chain shown, from its start. In names and notes the source's numbering stands.

In one data set the test system is α-caff VHH. Also on record: species or system llama. To be noted: binding to anti-caffeine VHH. The method, boiled down: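 Anti-caffeine VHH was dialysed overnight against PBS pH 7.4. Test compound at 50 µM in the syringe was titrated into 10 µM VHH in the cell at 25°C, as 27 injections of 10 µL.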
Data set [1] in a line: Guanidinium hydrochloride chemical unfolding by circular dichroism. The data set is classed as physicochemical. The following applies: 25°C. Background: Circular dichroism is widely used to follow secondary structure.
Data set [2] deals with anti-caffeine VHH produced through grafting CDR regions (Caffgraft). The data set is described as follows: AUC.
Another data set has as its system VHH:VHH dimer. Nature of the data set: Analytical ultracentrifugation, sedimentation equilibrium. The format is binding. The following applies: with vs without stoichiometric caffeine. An outline of the steps:
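Sedimentation equilibrium on tag-free, E. coli-expressed anti-caffeine VHH (WT, and F47R with caffeine) at 3, 10 and 30 µM, alone or with stoichiometric caffeine (1.5, 5, 15 µM), at 20°C. Cells were spun 24 h at 27,000, 32,000 and 44,000 rpm and scanned at 294, 260 and 236 nm. All speeds and concentrations were analysed globally: a single-exponential fit gave weight-averaged MW, then a monomer-dimer fit gave assembly constants.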

Data set [3] concerns the target anti-caffeine VHH produced through grafting CDR regions (Caffgraft). The data set is described as follows: ITC. (In general: Isothermal titration calorimetry measures the heat released or taken up as one component is titrated into another.)
For data set [4] the target is unchanged. Nature of the data set: AUC. This is another data set of the same source.
Data set [5] is described as follows: Isothermal titration calorimetry. An outline of the steps: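 Single arginine interface variants were made by site-directed mutagenesis and expressed in E. coli, and the tag was removed. For low-affinity binding (Turnbull method), 1 mM caffeine was titrated into 100 µM VHH variant, with stoichiometry fixed at n = 0.5 in the fit. Protein concentration came from ε280 30,035 M−1 cm−1 (F47R, V104R) or 28,545 M−1 cm−1 (Y106R).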

`Cn1c(=O)c2c(ncn2CC(=O)O)n(C)c1=O` [theophylline-7-acetic acid]: the “ΔΔG° penalty (loss in affinity) relative to caffeine” value in the data set with α-caff VHH was around 1.5 kcal/mol.

B1: anti-caffeine VHH produced through grafting CDR regions (Caffgraft) (VHH)
VHH: QVQLVESGGGLVQAGGSLRLSCTASGRTGTIYSMAWFRQAPGKEREFLATVGWSSGITYYMDSVKGRFTISRDKGKNTVYLQMDSLKPEDTAVYYCTATRAYSVGYDYWGQGTQVTVSS
For B1, the “loss of stability (ΔGu) relative to anti-RNase A VHH” value in data set [1] is listed as “approximately 1.5 kcal/mol”. For the same molecule, in data set [1] (guanidinium hydrochloride), the m-value is reported as 2.62 ± 0.06 kcal mol^−1M^−1. Also, the ΔGu in data set [1] (guanidinium hydrochloride, PBS pH 7.4, 10 μM VHH) is on record as 7.6 ± 0.2 kcal/mol. Also, the Kd in data set [2] came to 23.5 µM; in data set [3], 13.1 µM; in data set [4] it was 0.848 µM. In data set [2], the stoichiometry N turned out to be 2. Besides, in the data set with VHH:VHH dimer, the “fold higher observed dimerization affinity on caffeine binding” value is recorded as around 28 fold.

B2: α-caff VHH-F47R: anti-caffeine VHH dimer interface variant with arginine at F47 (Kabat numbering) (antibody, V domains shown)
VH: B1 VHH with F47R
B2: the “ΔΔG° (weaker caffeine binding affinity than anti-caffeine VHH)” value in data set [5] is above 5 kcal/mol.
